The record followed here is ChEMBL document CHEMBL4393719, “Tetrahydro-3-benzazepines with fluorinated side chains as NMDA and σ1 receptor antagonists: Synthesis, receptor affinity, selectivity and antiallodynic activity” (Eur J Med Chem, 2019).

Structures are written as SMILES. Active and inactive are the calls of the source.

The target in data set [1] is Delta-type opioid receptor (Homo sapiens, UniProt P41143). The data set is described as follows: Inhibition of DOR (unknown origin).
For data set [2], the target named is Voltage-gated inwardly rectifying potassium channel KCNH2 (Homo sapiens, UniProt Q12809). The data set is described as follows: Inhibition of human ERG expressed in CHO cells at -80 mV holding potential by automated patch clamp electrophysiology assay. The format is cell-based.
In data set [3] the target is Sodium-dependent noradrenaline transporter (Homo sapiens) (UniProt P23975). The data set is described as follows: Displacement of [3H]nisoxetine from recombinant human norepinephrine transporter at 1 uM after 60 mins by scintillation counting method relative to control. The procedure, abridged:
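Human NET-enriched membranes (1 μg), 5 nM [3H]nisoxetine in 50 mM Tris-HCl, 120 mM NaCl, 5 mM KCl, pH 7.4, 1% DMSO final; 60 min at 4 °C; 10 μM desipramine for nonspecific binding. Single 1 μM compound; filtration, displacement of radioligand.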

In data set [4] the target is 5-hydroxytryptamine receptor 2B (Homo sapiens) (UniProt P41595). The data set is described as follows: Displacement of [3H]-LSD from recombinant human 5HT2B receptor at 1 uM after 30 mins by scintillation counting method relative to control. The method, boiled down:
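Human 5-HT2B-enriched membranes (5 µg), 1 nM [3H]LSD in 50 mM Tris-HCl, 4 mM CaCl2, 1% ascorbic acid, pH 7.4, 0.1% DMSO; 30 min, 37 °C; 50 µM 5-HT for nonspecific binding. Single 1 µM compound concentration; displacement after filtration.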

The subject of data set [5] is Mus musculus. The data set is described as follows: Antiallodynic activity in CD-1 mouse model of capsaicin-induced mechanical allodynia assessed as increase in paw withdrawal threshold at 32 mg/kg, sc administered 30 mins before capsaicin addition and measured after 15 mins in presence of sigma1 receptor agonist PRE-084 by von-Frey test. The format is functional, organism-based. The method, boiled down: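 Female CD-1 mice pretreated sc with σ1 agonist PRE-084 (32 mg/kg) 5 min before sc test compound; 30 min later capsaicin 1 µg intraplantar. After 15 min, 0.5 g electronic von Frey stimulus on secondary hyperalgesia area; withdrawal latency averaged over three trials, 50 s cutoff. Effect as % antiallodynia versus HPMC-treated; 6-8 animals, one-way ANOVA plus Bonferroni.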

For data set [6], the system named is HepG2. The data set is described as follows: Cytotoxicity against human HepG2 assessed as reduction in cell viability at 1 to 100 uM after 20 hrs by MTT assay. The data set is classed as cell-based. The settings on record: hepg2, 20 h. The procedure, abridged:
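HepG2 cells, 3 x 10^4/well, grown 24 h in MEM/10% FBS, then exposed 20 h in serum-free medium to compound at 1, 10, 100 µM (from DMSO solutions). MTT 0.5 mg/mL for 4 h, formazan dissolved in DMSO, OD 550 nm. IC50 taken as lowest concentration giving ≥50% cytotoxicity versus untreated cells; duplicates in two assays (n = 4).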

Data set [7] deals with Sodium-dependent dopamine transporter (Homo sapiens) (UniProt Q01959). The data set is described as follows: Displacement of [3H]GBR12935 from human DAT at 1 uM after 120 mins by scintillation counting method relative to control. The procedure, abridged:
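DAT-enriched human membranes (5 µg), 2 nM [3H]GBR12935 in 50 mM Tris-HCl/100 mM NaCl pH 7.4, 0.1% DMSO, 120 min at 4 °C; 10 µM GBR12909 for nonspecific binding. Compound at 1 µM; displacement measured after filtration.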

Data set [8] is described as follows: Stability of compound in aqueous HCl solution at pH 2 after 24 hrs by HPLC analysis. The format is physicochemical. To be noted: buffer, pH 2, 24 h. The method, boiled down:
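Compound (25 μL of 10 mM DMSO stock) added to 1 mL aqueous buffered solution, pH 2 or pH 7.4, stirred 24 h at room temperature, analyzed by HPLC-MS; deemed stable if peak area remained 95–105%.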

The nature of data set [9]: Selectivity ratio of Ki for GluN2B/GluN1a (unknown origin) expressed in mouse L(tk-) cell membranes to Ki for sigma1 receptor in guinea pig brain cortex membranes. The data set is classed as cell-based.
The species entered for data set [10] is Sus scrofa. The settings on record: at 1 µM.

Voltage-gated inwardly rectifying potassium channel KCNH2, sequence (Q12809 whole entry): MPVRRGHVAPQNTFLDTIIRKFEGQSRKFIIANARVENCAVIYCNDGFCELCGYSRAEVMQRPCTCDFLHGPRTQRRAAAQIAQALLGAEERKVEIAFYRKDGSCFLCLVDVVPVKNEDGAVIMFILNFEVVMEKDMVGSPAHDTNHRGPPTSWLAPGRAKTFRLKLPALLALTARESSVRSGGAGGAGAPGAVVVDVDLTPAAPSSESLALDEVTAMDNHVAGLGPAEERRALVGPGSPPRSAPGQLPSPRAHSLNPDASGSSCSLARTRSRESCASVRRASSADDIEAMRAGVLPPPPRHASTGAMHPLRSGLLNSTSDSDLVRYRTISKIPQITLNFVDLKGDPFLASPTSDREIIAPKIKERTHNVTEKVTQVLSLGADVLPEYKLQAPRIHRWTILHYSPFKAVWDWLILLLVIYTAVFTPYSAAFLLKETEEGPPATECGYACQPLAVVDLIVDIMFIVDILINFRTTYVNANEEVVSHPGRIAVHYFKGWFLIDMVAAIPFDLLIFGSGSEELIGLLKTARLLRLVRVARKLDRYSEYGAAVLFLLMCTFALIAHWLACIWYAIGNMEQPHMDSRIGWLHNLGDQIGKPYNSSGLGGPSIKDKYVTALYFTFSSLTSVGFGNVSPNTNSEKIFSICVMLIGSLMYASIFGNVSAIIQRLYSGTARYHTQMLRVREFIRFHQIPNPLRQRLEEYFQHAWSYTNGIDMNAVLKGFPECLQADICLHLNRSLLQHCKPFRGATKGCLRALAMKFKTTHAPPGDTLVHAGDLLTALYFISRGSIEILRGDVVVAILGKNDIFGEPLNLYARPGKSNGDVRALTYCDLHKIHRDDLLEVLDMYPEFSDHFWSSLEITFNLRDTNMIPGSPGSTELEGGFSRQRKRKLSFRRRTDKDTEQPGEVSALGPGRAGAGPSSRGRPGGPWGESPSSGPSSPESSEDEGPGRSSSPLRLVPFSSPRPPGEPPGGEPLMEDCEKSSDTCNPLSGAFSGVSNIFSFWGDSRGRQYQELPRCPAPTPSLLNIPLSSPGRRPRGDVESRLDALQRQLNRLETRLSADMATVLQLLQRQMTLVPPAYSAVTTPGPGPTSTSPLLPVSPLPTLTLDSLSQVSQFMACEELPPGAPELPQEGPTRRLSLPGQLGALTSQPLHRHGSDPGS
Sodium-dependent dopamine transporter (Homo sapiens), sequence (Q01959 whole entry): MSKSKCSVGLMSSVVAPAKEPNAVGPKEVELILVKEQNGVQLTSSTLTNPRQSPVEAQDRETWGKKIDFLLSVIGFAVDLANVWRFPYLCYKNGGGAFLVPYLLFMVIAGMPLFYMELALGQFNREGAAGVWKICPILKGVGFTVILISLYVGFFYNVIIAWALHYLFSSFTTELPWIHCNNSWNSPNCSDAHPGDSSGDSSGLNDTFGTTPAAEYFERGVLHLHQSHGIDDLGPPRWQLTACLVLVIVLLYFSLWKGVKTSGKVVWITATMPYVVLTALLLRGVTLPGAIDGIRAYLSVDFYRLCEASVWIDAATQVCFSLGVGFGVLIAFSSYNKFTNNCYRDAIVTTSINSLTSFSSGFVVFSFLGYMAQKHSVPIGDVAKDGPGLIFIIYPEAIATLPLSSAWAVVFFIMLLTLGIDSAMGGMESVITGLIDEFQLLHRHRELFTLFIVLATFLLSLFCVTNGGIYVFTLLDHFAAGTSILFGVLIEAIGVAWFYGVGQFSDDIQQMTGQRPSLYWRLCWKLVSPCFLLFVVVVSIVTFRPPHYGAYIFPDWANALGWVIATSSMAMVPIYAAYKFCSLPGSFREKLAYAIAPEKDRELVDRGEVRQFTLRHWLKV
5-hydroxytryptamine receptor 2B (Homo sapiens), sequence (P41595 whole entry): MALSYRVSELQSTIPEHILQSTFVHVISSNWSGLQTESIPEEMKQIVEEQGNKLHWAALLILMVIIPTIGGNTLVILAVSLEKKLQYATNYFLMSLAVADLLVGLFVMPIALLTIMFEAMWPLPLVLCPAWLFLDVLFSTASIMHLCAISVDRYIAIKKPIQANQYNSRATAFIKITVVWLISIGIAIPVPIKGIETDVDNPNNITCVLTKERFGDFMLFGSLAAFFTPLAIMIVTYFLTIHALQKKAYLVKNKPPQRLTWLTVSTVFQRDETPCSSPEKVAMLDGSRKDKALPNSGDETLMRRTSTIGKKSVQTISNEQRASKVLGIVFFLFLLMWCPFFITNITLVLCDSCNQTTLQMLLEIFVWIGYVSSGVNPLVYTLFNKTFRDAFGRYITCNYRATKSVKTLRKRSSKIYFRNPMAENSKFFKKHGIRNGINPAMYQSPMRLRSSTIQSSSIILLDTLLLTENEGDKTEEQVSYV
Delta-type opioid receptor, sequence (P41143 whole entry): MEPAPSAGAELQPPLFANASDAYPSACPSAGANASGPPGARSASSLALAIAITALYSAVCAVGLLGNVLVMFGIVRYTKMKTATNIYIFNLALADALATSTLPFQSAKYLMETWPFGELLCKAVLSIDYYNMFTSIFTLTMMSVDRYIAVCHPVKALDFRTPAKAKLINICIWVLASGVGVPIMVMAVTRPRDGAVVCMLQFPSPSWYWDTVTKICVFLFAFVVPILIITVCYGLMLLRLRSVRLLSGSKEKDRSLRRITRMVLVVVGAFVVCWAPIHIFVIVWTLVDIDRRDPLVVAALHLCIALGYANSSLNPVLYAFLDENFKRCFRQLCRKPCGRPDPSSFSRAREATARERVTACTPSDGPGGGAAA
Sodium-dependent noradrenaline transporter (Homo sapiens), sequence (P23975 whole entry): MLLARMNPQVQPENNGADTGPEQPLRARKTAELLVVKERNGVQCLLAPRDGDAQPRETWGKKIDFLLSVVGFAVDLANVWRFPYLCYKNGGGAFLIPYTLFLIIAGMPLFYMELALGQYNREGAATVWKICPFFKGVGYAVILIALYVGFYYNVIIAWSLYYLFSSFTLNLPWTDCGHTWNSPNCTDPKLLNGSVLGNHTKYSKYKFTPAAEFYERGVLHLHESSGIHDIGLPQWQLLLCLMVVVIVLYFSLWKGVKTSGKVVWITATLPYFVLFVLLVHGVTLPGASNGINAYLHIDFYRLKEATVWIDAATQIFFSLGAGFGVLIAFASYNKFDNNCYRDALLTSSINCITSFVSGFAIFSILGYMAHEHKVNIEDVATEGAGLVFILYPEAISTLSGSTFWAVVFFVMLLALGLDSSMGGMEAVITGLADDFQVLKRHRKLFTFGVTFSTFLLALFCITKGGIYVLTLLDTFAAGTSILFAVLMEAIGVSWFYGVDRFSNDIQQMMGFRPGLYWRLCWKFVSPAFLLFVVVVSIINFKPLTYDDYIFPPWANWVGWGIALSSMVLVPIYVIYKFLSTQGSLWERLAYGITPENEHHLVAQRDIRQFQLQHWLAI

In turn, `COc1ccc2c(c1)CCN(CCC(F)Cc1ccccc1)CC2` (stereo not given) came in with a Ki in [1] greater than 1000 nM. In addition, in data set [2], the IC50 turned out to be 553 nM. The inhibition in [3] was less than 50%; in data set [4] it was less than 50%; in [7], less than 50%; in data set [10], 21%. In addition, the result in data set [5] was Active. Moreover, the Activity result in data set [6] is given as “Toxic”. Moreover, in [8], the Stability result was “Stable”. Besides, in data set [9], the Ratio Ki is less than 18.
